Series [1] has as its target Tyrosine-protein kinase ABL2 (Homo sapiens, UniProt P42684). Nature of the series: Inhibition of ABL2 (unknown origin).
Series [2] deals with Serine/threonine-protein kinase Chk1 (Homo sapiens, UniProt O14757). The series can be described thus: Inhibition of CHEK1 (unknown origin).
The target in series [3] is Death-associated protein kinase 3 (Homo sapiens, UniProt O43293). The series can be described thus: Inhibition of DAPK3 (unknown origin).
Series [4] has as its target Tyrosine-protein kinase ITK/TSK (Homo sapiens, UniProt Q08881). The series can be described thus: Inhibition of ITK (unknown origin).
In series [5] the target is Serine/threonine-protein kinase PAK 5 (Homo sapiens, UniProt Q9P286). Nature of the series: Inhibition of PAK7 (unknown origin).
Series [6] concerns the target cAMP-dependent protein kinase catalytic subunit PRKX (Homo sapiens, UniProt P51817). The series can be described thus: Inhibition of PRKX (unknown origin).
A short description of series [7]: Volume of distribution at steady state in male rat at 1.13 mg/kg, iv administered as single dose. It is filed as ADME, organism-based. The conditions noted are these: in vivo, read-out: Vdss.
Series [8] in a line: AUC (0 to infinity) in mouse at 45 mg/kg, po administered as single dose via gavage. Particulars: in vivo. It is filed as ADME, organism-based.
Series [9] can be described thus: Oral bioavailability in mouse at 45 mg/kg administered as single via gavage. It is filed as ADME, organism-based. The conditions noted are these: in vivo.
Series [10] in a line: Drug concentration in mouse brain at 300 ppm administered as rodent chow for 14 days. It is filed as ADME, tissue-based. Particulars: route po, time 14 day, read-out: Ct.
Series [11] concerns Mus musculus. Nature of the series: Antialzheimer activity in 5XFAD mouse assessed as percent change in claudin-5 intensity of thalamus at 1200 ppm administered as rodent chow starting from 1.5 months and measured after 4 months by immunolabeling analysis relative to control. The conditions noted are these: route po, time 2.5 months, 1825 h. It is filed as functional.
Series [12] relates to Mus musculus. Nature of the series: Antialzheimer activity in 5XFAD mouse assessed as alteration in plaque morphology by measuring mean plaque intensity in subiculum at 1200 ppm administered as rodent chow starting from 1.5 months and measured after 7 months by Thio-S labeling based confocal microscopic analysis (reference value: 129.81 to 150.11). It is filed as functional. The conditions noted are these: route po, time 5.5 months, 4015 h.

A short description of series [13]: Effect on Ctsz gene expression in 5XFAD mouse cortex at 1200 ppm administered as rodent chow starting from 1.5 months and measured after 7 months by RNA-Seq analysis (reference value: 27.650 to 42.003 RPKM). It is filed as functional. Particulars: route po, time 5.5 months, 4015 h.
Series [14] can be described thus: Effect on Itgax gene expression in wild type mouse thalamus at 1200 ppm administered as rodent chow starting from 1.5 months and measured after 7 months by RNA-Seq analysis (reference value: 0.077 to 0.240 RPKM). It is filed as functional. Particulars: route po, time 5.5 months, 4015 h.
Series [15] relates to Mus musculus. Nature of the series: Antialzheimer activity in 5XFAD mouse assessed as number of Iba1 positive cells per FOV in […] cortex at 1200 ppm administered as rodent chow starting from 1.5 months to 4 months followed by compound removal and measured after 1 months by immunolabelling based confocal microscopic analysis (reference value: 210 to 529). It is filed as functional. Particulars: route po, time 2.5 months, 1825 h. Summed up: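 For the repopulation paradigm, 5xFAD mice ate 1200 ppm PLX5622 chow from 1.5 to 4 months of age. Inhibitor chow was then withdrawn, and brains were examined one month later. Sections were stained with Thio-S and immunolabeled for IBA1, then analysed by confocal microscopy in cortical regions.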

The target in series [16] is T1, Macrophage colony-stimulating factor 1 receptor (Mus musculus) (UniProt P09581).
T1 sequence (whole entry): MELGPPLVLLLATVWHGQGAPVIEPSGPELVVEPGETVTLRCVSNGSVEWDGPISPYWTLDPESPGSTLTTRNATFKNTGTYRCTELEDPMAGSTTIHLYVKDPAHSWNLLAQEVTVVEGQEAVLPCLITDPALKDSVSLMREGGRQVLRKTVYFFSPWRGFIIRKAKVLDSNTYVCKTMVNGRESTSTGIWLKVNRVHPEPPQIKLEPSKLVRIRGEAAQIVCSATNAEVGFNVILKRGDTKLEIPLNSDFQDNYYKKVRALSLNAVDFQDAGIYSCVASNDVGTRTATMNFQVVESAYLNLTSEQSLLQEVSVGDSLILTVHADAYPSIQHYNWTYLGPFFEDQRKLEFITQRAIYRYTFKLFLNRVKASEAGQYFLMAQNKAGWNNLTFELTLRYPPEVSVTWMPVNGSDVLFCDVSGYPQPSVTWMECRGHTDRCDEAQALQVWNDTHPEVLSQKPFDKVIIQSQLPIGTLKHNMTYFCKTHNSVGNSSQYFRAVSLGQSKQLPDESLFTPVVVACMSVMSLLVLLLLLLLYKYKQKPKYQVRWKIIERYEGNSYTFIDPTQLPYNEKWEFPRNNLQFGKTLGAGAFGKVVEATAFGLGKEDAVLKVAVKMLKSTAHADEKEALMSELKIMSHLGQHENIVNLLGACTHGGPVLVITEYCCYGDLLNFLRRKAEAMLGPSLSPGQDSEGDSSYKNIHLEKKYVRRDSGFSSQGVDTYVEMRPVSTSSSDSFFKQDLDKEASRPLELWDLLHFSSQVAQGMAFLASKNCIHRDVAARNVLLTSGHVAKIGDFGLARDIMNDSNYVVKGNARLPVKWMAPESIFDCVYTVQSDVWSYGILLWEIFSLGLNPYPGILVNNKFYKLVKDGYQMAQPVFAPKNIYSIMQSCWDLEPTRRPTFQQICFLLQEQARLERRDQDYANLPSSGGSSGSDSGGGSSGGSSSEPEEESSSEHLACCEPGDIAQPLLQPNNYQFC
The series can be described thus: In vivo inhibition of CSF1R in wildtype mouse assessed as number of GFAP positive cells per FOV at 1200 ppm administered as rodent chow starting from 1.5 months and measured after 4 months by immunolabeling based confocal microscopic analysis (reference value: 1 to 7). The conditions noted are these: route po, time 2.5 months. It is filed as functional.

In general, IC50 refers to the concentration needed to halve the response being measured. As a reminder, the AUC(0-inf) is the area under the concentration-time curve extrapolated to infinity. A word on the bioavailability: it is the share of a dose that reaches the circulation, judged against a reference dose that is usually intravenous.

Sequence of Serine/threonine-protein kinase Chk1 (O14757 whole entry): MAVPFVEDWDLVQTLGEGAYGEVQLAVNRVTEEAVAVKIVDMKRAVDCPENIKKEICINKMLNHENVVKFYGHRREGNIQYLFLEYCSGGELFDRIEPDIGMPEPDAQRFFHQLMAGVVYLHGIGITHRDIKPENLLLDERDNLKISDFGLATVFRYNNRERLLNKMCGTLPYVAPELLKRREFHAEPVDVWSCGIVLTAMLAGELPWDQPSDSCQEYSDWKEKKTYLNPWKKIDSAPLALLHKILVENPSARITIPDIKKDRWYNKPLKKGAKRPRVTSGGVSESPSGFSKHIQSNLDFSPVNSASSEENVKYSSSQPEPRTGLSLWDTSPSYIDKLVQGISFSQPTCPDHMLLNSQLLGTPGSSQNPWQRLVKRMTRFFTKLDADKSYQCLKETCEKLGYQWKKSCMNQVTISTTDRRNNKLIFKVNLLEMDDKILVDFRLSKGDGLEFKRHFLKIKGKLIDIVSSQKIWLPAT
Sequence of Death-associated protein kinase 3 (O43293 whole entry): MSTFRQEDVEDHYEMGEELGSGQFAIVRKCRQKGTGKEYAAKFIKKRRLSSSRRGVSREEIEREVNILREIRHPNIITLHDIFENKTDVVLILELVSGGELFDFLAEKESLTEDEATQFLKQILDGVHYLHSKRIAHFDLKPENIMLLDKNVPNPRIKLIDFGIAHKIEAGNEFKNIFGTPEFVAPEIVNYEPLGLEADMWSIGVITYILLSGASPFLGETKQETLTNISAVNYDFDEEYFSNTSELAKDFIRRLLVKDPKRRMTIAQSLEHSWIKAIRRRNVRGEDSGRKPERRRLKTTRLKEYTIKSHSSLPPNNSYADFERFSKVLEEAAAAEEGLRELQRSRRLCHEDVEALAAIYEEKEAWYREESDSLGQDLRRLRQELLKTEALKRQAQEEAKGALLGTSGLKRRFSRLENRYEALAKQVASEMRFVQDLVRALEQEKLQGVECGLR
Sequence of cAMP-dependent protein kinase catalytic subunit PRKX (P51817 whole entry): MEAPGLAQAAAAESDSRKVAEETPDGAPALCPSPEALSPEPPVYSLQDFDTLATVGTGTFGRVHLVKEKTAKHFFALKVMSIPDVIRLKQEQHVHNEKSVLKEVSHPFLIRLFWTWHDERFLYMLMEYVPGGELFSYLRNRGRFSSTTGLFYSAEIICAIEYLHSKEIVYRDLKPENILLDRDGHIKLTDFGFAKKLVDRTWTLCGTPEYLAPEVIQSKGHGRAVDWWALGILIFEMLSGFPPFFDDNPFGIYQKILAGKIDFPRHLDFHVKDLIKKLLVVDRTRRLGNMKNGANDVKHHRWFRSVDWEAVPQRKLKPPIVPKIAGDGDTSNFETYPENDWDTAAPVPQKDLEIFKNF
Sequence of Tyrosine-protein kinase ITK/TSK (Q08881 whole entry): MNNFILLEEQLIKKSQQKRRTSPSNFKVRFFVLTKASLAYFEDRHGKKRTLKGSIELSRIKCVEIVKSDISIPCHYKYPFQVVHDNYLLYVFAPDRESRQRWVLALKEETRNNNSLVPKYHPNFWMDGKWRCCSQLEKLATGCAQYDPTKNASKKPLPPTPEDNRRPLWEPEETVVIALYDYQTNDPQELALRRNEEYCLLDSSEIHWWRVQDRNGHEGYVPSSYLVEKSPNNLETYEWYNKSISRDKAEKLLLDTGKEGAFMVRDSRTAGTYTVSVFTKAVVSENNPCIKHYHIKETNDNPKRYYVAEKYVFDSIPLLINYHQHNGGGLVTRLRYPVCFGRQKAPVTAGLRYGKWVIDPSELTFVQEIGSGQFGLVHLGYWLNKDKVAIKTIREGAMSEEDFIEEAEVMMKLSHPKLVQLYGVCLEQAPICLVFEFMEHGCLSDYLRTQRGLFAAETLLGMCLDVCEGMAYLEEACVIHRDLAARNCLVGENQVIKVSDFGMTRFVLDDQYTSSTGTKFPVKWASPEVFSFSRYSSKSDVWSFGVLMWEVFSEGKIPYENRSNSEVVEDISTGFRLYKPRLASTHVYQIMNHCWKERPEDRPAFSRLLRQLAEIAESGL
Sequence of Tyrosine-protein kinase ABL2 (P42684 whole entry): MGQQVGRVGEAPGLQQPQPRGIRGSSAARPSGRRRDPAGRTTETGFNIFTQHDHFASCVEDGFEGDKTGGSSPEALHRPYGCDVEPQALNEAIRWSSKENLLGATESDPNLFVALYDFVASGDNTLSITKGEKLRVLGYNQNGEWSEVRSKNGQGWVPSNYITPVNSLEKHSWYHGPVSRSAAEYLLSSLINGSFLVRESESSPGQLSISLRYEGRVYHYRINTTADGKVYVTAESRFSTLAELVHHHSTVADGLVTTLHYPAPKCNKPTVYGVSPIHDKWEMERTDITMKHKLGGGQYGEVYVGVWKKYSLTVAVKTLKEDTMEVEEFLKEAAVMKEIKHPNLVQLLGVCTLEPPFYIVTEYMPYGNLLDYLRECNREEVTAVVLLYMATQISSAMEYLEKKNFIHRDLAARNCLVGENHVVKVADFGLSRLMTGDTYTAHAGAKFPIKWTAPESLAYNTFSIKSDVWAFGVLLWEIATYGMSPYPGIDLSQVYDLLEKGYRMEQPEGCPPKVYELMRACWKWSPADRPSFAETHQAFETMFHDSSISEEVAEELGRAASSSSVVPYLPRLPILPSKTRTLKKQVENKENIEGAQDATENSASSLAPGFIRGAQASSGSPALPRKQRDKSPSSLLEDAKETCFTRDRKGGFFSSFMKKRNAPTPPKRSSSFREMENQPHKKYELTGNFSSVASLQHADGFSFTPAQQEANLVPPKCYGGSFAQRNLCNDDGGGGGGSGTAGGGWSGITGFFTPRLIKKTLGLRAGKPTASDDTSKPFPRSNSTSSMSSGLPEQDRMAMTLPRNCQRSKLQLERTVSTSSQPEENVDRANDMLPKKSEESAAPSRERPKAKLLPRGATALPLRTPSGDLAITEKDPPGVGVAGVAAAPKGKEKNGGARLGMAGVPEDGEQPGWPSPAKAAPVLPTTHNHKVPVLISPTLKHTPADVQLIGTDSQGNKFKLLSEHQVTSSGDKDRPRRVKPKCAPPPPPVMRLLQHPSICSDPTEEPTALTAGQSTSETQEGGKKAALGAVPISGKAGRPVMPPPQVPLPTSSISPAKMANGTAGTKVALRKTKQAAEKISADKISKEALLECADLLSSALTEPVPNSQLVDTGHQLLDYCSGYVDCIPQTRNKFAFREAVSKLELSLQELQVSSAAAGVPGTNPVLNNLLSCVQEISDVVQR
Sequence of Serine/threonine-protein kinase PAK 5 (Q9P286 whole entry): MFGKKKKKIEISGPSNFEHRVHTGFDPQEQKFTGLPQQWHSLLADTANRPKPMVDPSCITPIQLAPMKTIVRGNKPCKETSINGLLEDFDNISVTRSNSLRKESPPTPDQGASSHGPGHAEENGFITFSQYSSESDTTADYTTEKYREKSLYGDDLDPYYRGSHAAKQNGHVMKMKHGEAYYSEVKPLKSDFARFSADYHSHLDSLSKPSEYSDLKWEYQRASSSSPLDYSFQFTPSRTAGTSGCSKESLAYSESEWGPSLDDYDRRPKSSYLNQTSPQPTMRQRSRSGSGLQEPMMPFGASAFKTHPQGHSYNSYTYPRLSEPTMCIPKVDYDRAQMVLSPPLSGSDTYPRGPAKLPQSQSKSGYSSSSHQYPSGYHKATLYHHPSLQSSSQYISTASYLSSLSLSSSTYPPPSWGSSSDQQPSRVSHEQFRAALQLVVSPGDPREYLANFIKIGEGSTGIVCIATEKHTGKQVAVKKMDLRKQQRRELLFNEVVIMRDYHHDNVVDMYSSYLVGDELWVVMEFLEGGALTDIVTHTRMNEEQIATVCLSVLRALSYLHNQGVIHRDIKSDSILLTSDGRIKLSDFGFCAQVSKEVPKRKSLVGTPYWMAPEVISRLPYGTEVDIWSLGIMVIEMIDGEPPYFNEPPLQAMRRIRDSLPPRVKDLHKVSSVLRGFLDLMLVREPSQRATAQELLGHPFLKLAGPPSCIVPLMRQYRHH

In the case of `COc1ncc(F)cc1CNc1ccc(Cc2c[nH]c3ncc(C)cc23)c(F)n1` [PLX-5622], the concentration for half-maximal inhibition (IC50) in [1], in series [2], in series [3], in series [4], in series [5] and in series [6] was above 1000 nM each time. Also, the Vd in series [7] came to 1.2 L/kg. Also, the AUC(0-inf) in series [8] worked out at 215 µg·h/mL. Besides, the bioavailability in [9] is 59%. Besides, the concentration at 336 h in [10] was 963 ng/mL. In addition, the Activity turned out to be 7.551% in series [11]; 83.86 in series [12]; 13.681 RPKM in series [13]; 0 RPKM in series [14]; 66 in series [15]; 4 in [16].

(Values after ChEMBL document CHEMBL5649170, “Sustained microglial depletion with CSF1R inhibitor impairs parenchymal plaque development in an Alzheimer's disease model” (Nat Commun, 2019).)
